IC50 data for 11 compounds are collected here from ChEMBL document CHEMBL1141019, “New cyclic tetrapeptides from Nonomuraea sp. TA-0426 that inhibit glycine transporter type 1 (GlyT1)” (Bioorg Med Chem Lett, 2008).

For the test, the system named is T98G. In words: Inhibition of [3H]glycine uptake in human T98G cells. It is filed as functional, cell-based. The essentials:
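T98G cells (2 × 10⁴ cells/well) plated, held 24 h at 37 °C in humidified incubator; washed, then exposed at room temperature to 250 nM [³H]-glycine plus test sample for 15 min. Cells washed, lysed in 0.5 M NaOH, radioactivity read by scintillation counting. IC50 from nonlinear regression curve fit; means of two experiments.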

Residues, ends and D or L forms follow the SMILES beside them.

In general, IC50 refers to the point on the concentration scale where inhibition reaches its midpoint. Low values mean inhibition by little substance, high ones a need for much substance. `CC[C@H](C)[C@@H]1NC(=O)[C@H](Cc2ccccc2)NC(=O)[C@H]([C@H](C)[C@@H](C)O)NC(=O)[C@H](C(C)C)NC1=O` showed an IC50 of 5.5 nM.
With `CC[C@H](C)[C@@H]1NC(=O)[C@H](Cc2cn(OC)c3ccccc23)NC(=O)[C@H](CCCCC(C)=O)NC(=O)[C@H]2CCCCN2C1=O`, half-maximal inhibition (IC50) required 71.8 nM. Compared with the last compound, the IC50 is about 13-fold higher.
With `CC(C)[C@@H]1NC(=O)[C@H](Cc2ccccc2)NC(=O)[C@H]([C@H](C)[C@@H](C)O)NC(=O)[C@H](C(C)C)NC1=O` the figure was 4 nM.
With `CC[C@H](C)[C@@H]1NC(=O)[C@H](Cc2ccccc2)NC(=O)[C@H]([C@H](C)[C@@H](C)O)NC(=O)[C@H]([C@@H](C)CC)NC1=O` the figure was 3.5 nM; with `CC[C@H](C)[C@@H]1NC(=O)[C@H](C(C)C)NC(=O)[C@H](Cc2ccccc2)NC(=O)[C@H]([C@H](C)[C@@H](C)O)NC1=O`, 5 nM; with `CC[C@H](C)[C@@H]1NC(=O)[C@H](Cc2ccccc2)NC(=O)[C@H]([C@@H](C)CC)NC(=O)[C@H]([C@@H](C)CC)NC(=O)[C@H]([C@@H](C)CC)NC(=O)[C@H]([C@@H](C)CC)NC1=O` (cyclo(FIIIII)), 1680 nM.
`CC[C@H](C)[C@@H]1NC(=O)[C@H](Cc2ccccc2)NC(=O)[C@H]([C@H](CS(=O)(=O)O)C(C)=O)NC(=O)[C@H]([C@@H](C)CC)NC1=O` displayed an IC50 of 12.5 nM.
With `CC[C@H](C)[C@@H]1NC(=O)[C@H](Cc2ccccc2)NC(=O)[C@H]([C@@H](C)CC)NC(=O)[C@H]([C@@H](C)CC)NC(=O)[C@H]([C@@H](C)CC)NC1=O` (cyclo(FIIII)) the figure was 655 nM.
With `CN(CC[C@@H](Oc1ccc(-c2ccccc2)cc1)c1ccc(F)cc1)CC(=O)O` the figure was 4.8 nM.
With `CC[C@H](C)[C@@H]1NC(=O)[C@H](Cc2ccccc2)NC(=O)[C@H]([C@@H](C)CC)NC(=O)[C@H]([C@@H](C)CC)NC1=O` (cyclo(FIII)) the figure was 21.2 nM; with `CC[C@H](C)[C@H](N)C(=O)N[C@H](C(=O)N[C@H](C(=O)N[C@@H](Cc1ccccc1)C(=O)O)[C@@H](C)CC)[C@@H](C)CC` (H-IIIF-OH), 16400 nM.
